Rows were chosen to be rich in hits. Some 2.3% of all compounds tested hit in one or more screens of this group.
ADAM17 inh = inhibits human ADAM17. 0.83% of 370,000 active. P78536. recombinant ADAM17, EDANS/DABCYL FRET peptide cleavage. inhibition, % at 6.95 µM;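 active = inhibition above the mean of compounds lying between control limits plus 3 SD, set per campaign, cut at about 8.5% in these data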;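 note: 0% = DMSO-only wells as the low control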
Target sequence (P78536 215-824 limits assumed): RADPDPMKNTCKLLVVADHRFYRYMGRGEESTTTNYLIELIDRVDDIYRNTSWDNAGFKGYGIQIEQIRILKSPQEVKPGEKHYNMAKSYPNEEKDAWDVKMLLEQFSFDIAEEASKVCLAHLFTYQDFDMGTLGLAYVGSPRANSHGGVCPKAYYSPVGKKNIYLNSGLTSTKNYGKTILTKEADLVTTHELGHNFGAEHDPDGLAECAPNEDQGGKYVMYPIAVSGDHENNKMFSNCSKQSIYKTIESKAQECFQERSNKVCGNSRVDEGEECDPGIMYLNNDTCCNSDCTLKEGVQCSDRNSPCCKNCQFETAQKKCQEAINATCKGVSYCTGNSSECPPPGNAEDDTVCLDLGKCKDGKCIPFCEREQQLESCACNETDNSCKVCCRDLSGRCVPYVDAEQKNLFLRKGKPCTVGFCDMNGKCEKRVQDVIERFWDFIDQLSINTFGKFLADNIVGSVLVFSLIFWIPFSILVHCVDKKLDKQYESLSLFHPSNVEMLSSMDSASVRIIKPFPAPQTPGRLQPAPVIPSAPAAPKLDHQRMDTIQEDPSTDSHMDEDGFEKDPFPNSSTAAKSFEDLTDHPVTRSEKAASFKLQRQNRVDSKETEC
Tn7 DDE FP = inhibitors of Tn7 peptide binding to human fibrin DD(E). FP displacement of FITC-Tn7 peptide from fibrin DD(E); 0% = median of compound wells per plate. 0.13% of 370,000 active. P02675. AID 720508. inhibition, % at 8.3 µM;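 active = inhibition above the mean of compounds falling within the control limits plus 3 SD of them, cut at about 14% in these data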;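 note: 0% = plate median of compound wells and 100% = 10 µM Aha-Tn7 peptide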
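Assay system: Fibrin-DD(E) protein isolated from polymerized human fibrin clots; read-out basis: percent inhibition; medium: Tris/NaCl/CaCl2 buffer, pH 7.8; signal: FP measurement; incubation: 10 min plus 3 h, room temperature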
Tn6 DDE FP = DD(E)-Tn6 binding inhibition, primary FP screen; P02675; Fibrin DD(E) TRITC-Tn6 fluorescence polarization displacement; inhibition, % at 8.3 µM; 0.21% of 370,000 active; AID 720509;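 active = inhibition above a per-campaign cutoff: mean of compounds within control limits plus 3 SD, cut at about 15% in these data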;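 note: 0% = median of all compound wells on the plate and 100% = blocking peptide control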
ADAM10 inh = inhibits human ADAM10; O14672; inhibition, % at 7 µM; recombinant ADAM10, EDANS/DABCYL FRET peptide cleavage, 3 h; 0.62% of 370,000 active;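 active = inhibition above a per-campaign cutoff equal to the mean of compounds falling between control-based bounds plus 3 SD, cut at about 20% in these data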;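 note: 0% = DMSO wells while the 100% control is not disclosed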
PLCg1 inh = inhibitors of human phospholipase C gamma1; P19174; purified PLC-gamma1, fluorogenic substrate, fluorescence; inhibition, % at 12.2 µM; 0.84% of 370,000 active; in the data active = inhibition above about 9.5%
PLC-beta3 inh = PLC-beta3 (human) inhibition, primary screen; inhibition, % at 12.2 µM; AID 720704; Purified PLC-beta3, fluorogenic substrate, fluorescence; Q01970; 0.18% of 370,000 active;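 note: 0% = median of compound wells on plate and 100% = full blocker control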
PLCg1 ctr = counter-screen for PLC-beta3 inhibitors: inhibitors of human PLC-gamma1. 3.1% of 3,300 active. inhibition, % at 12.3 µM. shares compounds with PLCg1 inh. purified PLC-gamma1, fluorogenic substrate, fluorescence; in the data active = inhibition above about 9.5%
PLCb3 confirm = confirmation of human PLC-beta3 inhibitors. shares compounds with PLCg1 inh. 1% of 3,300 active. inhibition, % at 12.3 µM. AID 743261. purified PLC-beta3, fluorogenic substrate fluorescence
The depositor's hits bear a star. Cut-off read from the data, not from the text of the source, unless noted: active = inhibition above about 11%; inactive = the rest.

Cc1cc(Br)cn2c(Cc3cccc(Cl)c3)c(-c3cccc(Cl)c3)nc12 was read as ADAM17 inh -12, Tn7 DDE FP 3, Tn6 DDE FP 0, ADAM10 inh -17, PLCg1 inh -5 and PLC-beta3 inh -7.
For CCOC(=O)CSc1nnnn1-c1cc(OC)c(Cl)cc1OC the results were ADAM17 inh 0, Tn7 DDE FP 2, Tn6 DDE FP -1, ADAM10 inh 3, PLCg1 inh 9.8*, PLC-beta3 inh 1, PLCg1 ctr -4 and PLCb3 confirm -2.
CCOC(=O)/C(C#N)=C1/C=CN(C)C=N1 was read as ADAM17 inh 1, Tn7 DDE FP 8, Tn6 DDE FP 1, ADAM10 inh -1, PLCg1 inh 10*, PLC-beta3 inh 8, PLCg1 ctr 14* and PLCb3 confirm 9.
Screening O=C(Nc1ccc(C(F)(F)F)cc1)OC1CC2CC1[C@H]1CCCCN1C2 (some centres undefined) returned ADAM17 inh -1, Tn7 DDE FP -2, Tn6 DDE FP 9, ADAM10 inh -3, PLCg1 inh -1 and PLC-beta3 inh -1.
Screening CC(C)(C)c1ccc(-c2csc(N3CCC(C(N)=O)CC3)n2)cc1 returned ADAM17 inh 3, Tn7 DDE FP -4, Tn6 DDE FP -5, ADAM10 inh 15, PLCg1 inh 4 and PLC-beta3 inh 2.
`Cc1ccc(NC(=O)Cn2sc3nc(C)cc(C)c3c2=O)c(Cl)c1` gave ADAM17 inh 4, Tn7 DDE FP 1, Tn6 DDE FP 1, ADAM10 inh -5, PLCg1 inh 13*, PLC-beta3 inh -1, PLCg1 ctr -6 and PLCb3 confirm -2.
Cn1c(SCC(=O)Nc2ccc(C(=O)O)cc2)nnc1-c1ccccn1 was read as ADAM17 inh -3, Tn7 DDE FP -5, Tn6 DDE FP 3, ADAM10 inh -10, PLCg1 inh 2 and PLC-beta3 inh -2.
`COc1ccc(C2C(C(=O)Nc3ccc(C)c(C)c3)CCC(=O)N2c2ccc(OC)cc2)cc1` (centres undefined) gave ADAM17 inh 0, Tn7 DDE FP 8, Tn6 DDE FP -7, ADAM10 inh 2, PLCg1 inh 3 and PLC-beta3 inh -4.
For CCCCNC(=O)C[C@@H]1C(=O)N(Cc2ccc(OC)cc2)/C2=C/CCCCC[C@@]21C(=O)OCC the results were ADAM17 inh 6, Tn7 DDE FP -8, Tn6 DDE FP -8, ADAM10 inh 4, PLCg1 inh 4 and PLC-beta3 inh 7.
For CCOc1ccc(Nc2nc(-c3cccnc3)cs2)cc1 the results were ADAM17 inh 6, Tn7 DDE FP 3, Tn6 DDE FP 1, ADAM10 inh 8, PLCg1 inh 12*, PLC-beta3 inh 2, PLCg1 ctr -5 and PLCb3 confirm 1.
COC(=O)[C@]12C[C@H](CC(=O)N3CCCCC3)C(=O)N(Cc3ccco3)C1=C[C@H](COCc1ccccc1)O[C@@H]2C was read as ADAM17 inh 0, Tn7 DDE FP -5, Tn6 DDE FP -1, ADAM10 inh 7, PLCg1 inh 3 and PLC-beta3 inh 3.
O=Cc1cc(N=Nc2cccc(C(=O)O)c2)ccc1O was read as ADAM17 inh -2, Tn7 DDE FP -5, Tn6 DDE FP 5, ADAM10 inh -10, PLCg1 inh 14*, PLC-beta3 inh 1, PLCg1 ctr 29* and PLCb3 confirm 1.
Screening Cc1ccc(C(=O)CCC(=O)N(C)CC(=O)Nc2ccccc2Br)cc1 returned ADAM17 inh -5, Tn7 DDE FP 2, Tn6 DDE FP -1, ADAM10 inh -6, PLCg1 inh -1 and PLC-beta3 inh -10.

Screens: PubChem BioAssay, The Scripps Research Institute Molecular Screening Center
